Experimental data from ChEMBL document CHEMBL2086252, “Syntheses and evaluation of anticonvulsant activity of novel branched alkyl carbamates” (J Med Chem, 2012).
Active and inactive are the calls of the source. The calls are words filed in the database; no cut-off is given here.

Assays:
Rattus norvegicus [1] = experiment: Anticonvulsant activity in ip dosed Sprague-Dawley albino rat assessed as protection against pilocarpine-induced status epilepticus after 0.5 hrs; type: functional
Method in brief: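 Pilocarpine status epilepticus model in rats. Number and severity of convulsive seizures were observed behaviourally.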

Mus musculus [2] = experiment: Anticonvulsant activity in albino CF1 mouse assessed as protection against subcutaneous metrazol-induced seizures at 30 mg/kg, ip after 0.5 hrs; type: functional, organism-based; set-up: dose 30 mg/kg
Method in brief: (§1)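 Mice dosed ip at 30, 100 or 300 mg/kg, then tested 0.5 h and 4 h after administration in the MES or scMet test. Protection was recorded as animals protected over animals tested. Neurotoxicity was recorded as motor impairment or sedation, as animals affected over animals tested.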

Mus musculus [3] = experiment: Anticonvulsant activity in albino CF1 mouse assessed as protection against subcutaneous metrazol-induced seizures at 100 mg/kg, ip after 0.5 hrs; type: functional, organism-based; set-up: dose 100 mg/kg; method in brief: as §1
Mus musculus [4] = experiment: Anticonvulsant activity in albino CF1 mouse assessed as protection against subcutaneous metrazol-induced seizures at 300 mg/kg, ip after 0.5 hrs; type: functional, organism-based; set-up: dose 300 mg/kg; method in brief: as §1
Mus musculus [5] = experiment: Anticonvulsant activity in albino CF1 mouse assessed as protection against subcutaneous metrazol-induced seizures at 30 mg/kg, ip after 4 hrs; type: functional, organism-based; set-up: dose 30 mg/kg; method in brief: as §1
Mus musculus [6] = experiment: Anticonvulsant activity in albino CF1 mouse assessed as protection against subcutaneous metrazol-induced seizures at 100 mg/kg, ip after 4 hrs; type: functional, organism-based; set-up: dose 100 mg/kg; method in brief: as §1
Mus musculus [7] = experiment: Anticonvulsant activity in albino CF1 mouse assessed as protection against subcutaneous metrazol-induced seizures at 300 mg/kg, ip after 4 hrs; type: functional, organism-based; set-up: dose 300 mg/kg; method in brief: as §1
Mus musculus [8] = experiment: Anticonvulsant activity in albino CF1 mouse assessed as protection against maximal electroshock-induced seizures at 30 mg/kg, ip after 0.5 hrs; type: functional, organism-based; set-up: dose 30 mg/kg; method in brief: as §1
Mus musculus [9] = experiment: Anticonvulsant activity in albino CF1 mouse assessed as protection against maximal electroshock-induced seizures at 100 mg/kg, ip after 0.5 hrs; type: functional, organism-based; set-up: dose 100 mg/kg; method in brief: as §1
Mus musculus [10] = experiment: Anticonvulsant activity in albino CF1 mouse assessed as protection against maximal electroshock-induced seizures at 300 mg/kg, ip after 0.5 hrs; type: functional, organism-based; set-up: dose 300 mg/kg; method in brief: as §1
Mus musculus [11] = experiment: Anticonvulsant activity in albino CF1 mouse assessed as protection against maximal electroshock-induced seizures at 30 mg/kg, ip after 4 hrs; type: functional, organism-based; set-up: dose 30 mg/kg; method in brief: as §1
Mus musculus [12] = experiment: Anticonvulsant activity in albino CF1 mouse assessed as protection against maximal electroshock-induced seizures at 100 mg/kg, ip after 4 hrs; type: functional, organism-based; set-up: dose 100 mg/kg; method in brief: as §1
Mus musculus [13] = experiment: Anticonvulsant activity in albino CF1 mouse assessed as protection against maximal electroshock-induced seizures at 300 mg/kg, ip after 4 hrs; type: functional, organism-based; set-up: dose 300 mg/kg; method in brief: as §1
Mus musculus [14] = experiment: Neurotoxicity in albino CF1 mouse assessed as minimal motor impairment at 30 mg/kg, ip after 0.5 hrs by rotarod test; type: toxicity, organism-based; set-up: dose 30 mg/kg, route intraperitoneal; details: in vivo; method in brief: as §1
Mus musculus [15] = experiment: Neurotoxicity in albino CF1 mouse assessed as minimal motor impairment at 30 mg/kg, ip after 4 hrs by rotarod test; type: toxicity, organism-based; set-up: dose 30 mg/kg, route intraperitoneal; details: in vivo; method in brief: as §1
Mus musculus [16] = experiment: Neurotoxicity in albino CF1 mouse assessed as minimal motor impairment at 100 mg/kg, ip after 4 hrs by rotarod test; type: toxicity, organism-based; set-up: dose 100 mg/kg, route intraperitoneal; details: in vivo; method in brief: as §1
Mus musculus [17] = experiment: Neurotoxicity in albino CF1 mouse assessed as minimal motor impairment at 300 mg/kg, ip after 4 hrs by rotarod test; type: toxicity, organism-based; set-up: dose 300 mg/kg, route intraperitoneal; details: in vivo; method in brief: as §1
Mus musculus [18] = experiment: Neurotoxicity in albino CF1 mouse assessed as minimal motor impairment at 100 mg/kg, ip after 0.5 hrs by rotarod test; type: toxicity, organism-based; set-up: dose 100 mg/kg, route intraperitoneal; details: in vivo; method in brief: as §1
Mus musculus [19] = experiment: Neurotoxicity in albino CF1 mouse assessed as minimal motor impairment at 300 mg/kg, ip after 0.5 hrs by rotarod test; type: toxicity, organism-based; set-up: dose 300 mg/kg, route intraperitoneal; details: in vivo; method in brief: as §1
Rattus norvegicus [20] = experiment: Neurotoxicity in pilocarpine-induced status epilepticus Sprague-Dawley albino rat model assessed as minimal motor impairment at 100 mg/kg, ip after 0.25 hr by rotarod test; type: toxicity, organism-based; set-up: dose 100 mg/kg, route intraperitoneal; details: in vivo
Rattus norvegicus [21] = experiment: Neurotoxicity in pilocarpine-induced status epilepticus Sprague-Dawley albino rat model assessed as minimal motor impairment at 300 mg/kg, ip after 0.25 hr by rotarod test; type: toxicity, organism-based; set-up: dose 300 mg/kg, route intraperitoneal; details: in vivo
Method in brief: (§2)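 Rat pilocarpine status epilepticus model: test carbamate given at 0 or 30 min after the first observed Racine stage 3 motor seizure, which marks SE onset. Neurotoxicity was scored within the same model.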

Rattus norvegicus [22] = experiment: Neurotoxicity in pilocarpine-induced status epilepticus Sprague-Dawley albino rat model assessed as minimal motor impairment at 100 mg/kg, ip after 0.5 hrs by rotarod test; type: toxicity, organism-based; set-up: dose 100 mg/kg, route intraperitoneal; details: in vivo
Rattus norvegicus [23] = experiment: Neurotoxicity in pilocarpine-induced status epilepticus Sprague-Dawley albino rat model assessed as minimal motor impairment at 300 mg/kg, ip after 0.5 hrs by rotarod test; type: toxicity, organism-based; set-up: dose 300 mg/kg, route intraperitoneal; details: in vivo; method in brief: as §2
Rattus norvegicus [24] = experiment: Neurotoxicity in pilocarpine-induced status epilepticus Sprague-Dawley albino rat model assessed as minimal motor impairment at 100 mg/kg, ip after 1 hr by rotarod test; type: toxicity, organism-based; set-up: dose 100 mg/kg, route intraperitoneal; details: in vivo
Rattus norvegicus [25] = experiment: Neurotoxicity in pilocarpine-induced status epilepticus Sprague-Dawley albino rat model assessed as minimal motor impairment at 300 mg/kg, ip after 1 hr by rotarod test; type: toxicity, organism-based; set-up: dose 300 mg/kg, route intraperitoneal; details: in vivo; method in brief: as §2
Rattus norvegicus [26] = experiment: Neurotoxicity in pilocarpine-induced status epilepticus Sprague-Dawley albino rat model assessed as minimal motor impairment at 100 mg/kg, ip after 2 hrs by rotarod test; type: toxicity, organism-based; set-up: dose 100 mg/kg, route intraperitoneal; details: in vivo
Rattus norvegicus [27] = experiment: Neurotoxicity in pilocarpine-induced status epilepticus Sprague-Dawley albino rat model assessed as minimal motor impairment at 300 mg/kg, ip after 2 hrs by rotarod test; type: toxicity, organism-based; set-up: dose 300 mg/kg, route intraperitoneal; details: in vivo; method in brief: as §2
Rattus norvegicus [28] = experiment: Neurotoxicity in pilocarpine-induced status epilepticus Sprague-Dawley albino rat model assessed as minimal motor impairment at 100 mg/kg, ip after 4 hrs by rotarod test; type: toxicity, organism-based; set-up: dose 100 mg/kg, route intraperitoneal; details: in vivo
Rattus norvegicus [29] = experiment: Neurotoxicity in pilocarpine-induced status epilepticus Sprague-Dawley albino rat model assessed as minimal motor impairment at 300 mg/kg, ip after 4 hrs by rotarod test; type: toxicity, organism-based; set-up: dose 300 mg/kg, route intraperitoneal; details: in vivo; method in brief: as §2
Rattus norvegicus [30] = experiment: Anticonvulsant activity in Sprague-Dawley albino rat assessed as protection against maximal electroshock-induced seizures at 30 mg/kg, po after 15 mins; type: functional, organism-based; set-up: dose 30 mg/kg
Method in brief: (§3)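 Rats dosed orally. Anti-MES protection was scored as animals protected over animals tested at each time after dosing. Neurotoxicity was scored as motor impairment or sedation, as animals affected over animals tested.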

Rattus norvegicus [31] = experiment: Anticonvulsant activity in Sprague-Dawley albino rat assessed as protection against maximal electroshock-induced seizures at 30 mg/kg, po after 30 mins; type: functional, organism-based; set-up: dose 30 mg/kg; method in brief: as §3
Rattus norvegicus [32] = experiment: Anticonvulsant activity in Sprague-Dawley albino rat assessed as protection against maximal electroshock-induced seizures at 30 mg/kg, po after 1 hr; type: functional, organism-based; set-up: dose 30 mg/kg; method in brief: as §3
Rattus norvegicus [33] = experiment: Anticonvulsant activity in Sprague-Dawley albino rat assessed as protection against maximal electroshock-induced seizures at 30 mg/kg, po after 2 hrs; type: functional, organism-based; set-up: dose 30 mg/kg; method in brief: as §3
Rattus norvegicus [34] = experiment: Anticonvulsant activity in Sprague-Dawley albino rat assessed as protection against maximal electroshock-induced seizures at 30 mg/kg, po after 4 hrs; type: functional, organism-based; set-up: dose 30 mg/kg; method in brief: as §3
Rattus norvegicus [35] = experiment: Neurotoxicity in Sprague-Dawley albino rat assessed as minimal motor impairment at 30 mg/kg, po by rotarod test; type: toxicity, organism-based; set-up: dose 30 mg/kg, route oral; details: in vivo; method in brief: as §3

SMILES	Activity (Mus musculus [2])	Activity (Mus musculus [3])	Activity (Mus musculus [4])	Activity (Mus musculus [5])	Activity (Mus musculus [6])	Activity (Mus musculus [7])	Activity (Mus musculus [8])	Activity (Mus musculus [9])	Activity (Mus musculus [10])	Activity (Mus musculus [11])	Activity (Mus musculus [12])	Activity (Mus musculus [13])	Activity (Mus musculus [14])	Activity (Mus musculus [15])	Activity (Mus musculus [16])	Activity (Mus musculus [17])	Activity (Mus musculus [18])	Activity (Mus musculus [19])	Activity (Rattus norvegicus [21])	Activity (Rattus norvegicus [23])	also measured
CCCC(C(N)=O)C(C)CC (centres undefined)																					ED50 (Rattus norvegicus [1]): 84 mg/kg
CCCC(CCC)COC(=O)NC1CCCCC1	inactive	inactive	inactive	inactive	inactive	inactive	inactive	inactive	inactive	inactive	inactive	inactive	Non-toxic	Non-toxic	Non-toxic	Non-toxic					
CC(C)(C)CCOC(N)=O	inactive			inactive			Active	Active					Toxic				Toxic	Toxic	Toxic	Toxic	Activity (Rattus norvegicus [20]): Non-toxic; Activity (Rattus norvegicus [22]): Non-toxic; Activity (Rattus norvegicus [24]): Non-toxic; Activity (Rattus norvegicus [25]): Non-toxic; Activity (Rattus norvegicus [26]): Non-toxic; Activity (Rattus norvegicus [27]): Non-toxic; Activity (Rattus norvegicus [28]): Non-toxic; Activity (Rattus norvegicus [29]): Non-toxic
NC(=O)N1c2ccccc2C=Cc2ccccc21 [CARBAMAZEPINE]																					ED50 (Rattus norvegicus [1]): 50 mg/kg
CCC(CC)COC(N)=O	inactive	inactive	Active	inactive	inactive	inactive	inactive		Active	inactive	inactive	inactive	Non-toxic	Non-toxic	Non-toxic	Non-toxic	Non-toxic	Toxic	Toxic	Toxic	Activity (Rattus norvegicus [30]): inactive; Activity (Rattus norvegicus [31]): inactive; Activity (Rattus norvegicus [32]): inactive; Activity (Rattus norvegicus [33]): inactive; Activity (Rattus norvegicus [34]): inactive; Activity (Rattus norvegicus [35]): Non-toxic; Activity (Rattus norvegicus [24]): Non-toxic; Activity (Rattus norvegicus [25]): Non-toxic; Activity (Rattus norvegicus [26]): Non-toxic; Activity (Rattus norvegicus [27]): Non-toxic; Activity (Rattus norvegicus [28]): Non-toxic; Activity (Rattus norvegicus [29]): Non-toxic
CCCCC(CC)COC(N)=O (racemic)	inactive	inactive	Active	inactive	inactive	inactive	inactive	Active	Active	inactive	inactive	Active	Non-toxic	Non-toxic	Non-toxic	Non-toxic	Non-toxic	Toxic	Toxic	Toxic	Activity (Rattus norvegicus [31]): inactive; Activity (Rattus norvegicus [32]): inactive; Activity (Rattus norvegicus [33]): inactive; Activity (Rattus norvegicus [34]): inactive; Activity (Rattus norvegicus [35]): Non-toxic; Activity (Rattus norvegicus [20]): Non-toxic; Activity (Rattus norvegicus [22]): Non-toxic; Activity (Rattus norvegicus [24]): Non-toxic; Activity (Rattus norvegicus [25]): Toxic; Activity (Rattus norvegicus [26]): Non-toxic; Activity (Rattus norvegicus [27]): Toxic; Activity (Rattus norvegicus [28]): Non-toxic; Activity (Rattus norvegicus [29]): Toxic
